Screens deposited in PubChem BioAssay by Broad Institute.
IDH1 R132H inh = inhibitors of human IDH1 R132H | IDH1 R132H reductase, diaphorase/resazurin fluorescence, 60 min | 70,000 tested, 0.18% active | AID 624101 | inhibition, % at 10 µM | O75874; in the data active means inhibition above about 34%; inconclusive means no clear call, values can overlap the other calls; inactive means below about 11%;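 further: 0% = DMSO and 100% = no enzyme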
Target sequence (O75874 whole entry R132H): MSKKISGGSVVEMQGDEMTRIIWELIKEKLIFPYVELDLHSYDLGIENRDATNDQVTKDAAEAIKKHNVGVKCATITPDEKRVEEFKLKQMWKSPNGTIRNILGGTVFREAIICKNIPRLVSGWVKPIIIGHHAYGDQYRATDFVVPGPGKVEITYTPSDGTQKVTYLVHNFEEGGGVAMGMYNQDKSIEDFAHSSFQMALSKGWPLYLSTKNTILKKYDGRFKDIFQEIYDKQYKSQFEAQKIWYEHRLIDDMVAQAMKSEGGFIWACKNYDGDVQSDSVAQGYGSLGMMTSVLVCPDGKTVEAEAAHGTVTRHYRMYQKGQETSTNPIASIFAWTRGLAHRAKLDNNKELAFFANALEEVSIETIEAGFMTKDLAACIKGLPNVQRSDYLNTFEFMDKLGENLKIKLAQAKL
T cruzi growth-1 = T. cruzi proliferation inhibition; inhibition, % at 8.34 µM; T. cruzi beta-gal in NIH3T3, GalScreen luminescence, 90 h; 77,000 tested, 5.9% active;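 active means mean inhibition above about 93%, with at least 55% of replicates each passing it, limit read from the data, passing the limit was not always enough; inconclusive means only one of those two conditions holds; inactive means neither condition holds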
KDM4C inh = blocks human GASC-1 (KDM4C) demethylase activity; inhibition, % at 12.5 µM; Q9H3R0; AID 720574; GST-KDM4C 2-372, H3K9me3 peptide, LANCE TR-FRET; 96,000 tested, 0.15% active;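 active means mean replicate inhibition above about 25%, with at least 55% of replicates also reaching it, limit read from the data, passing the limit was not always enough; inconclusive means only one of those two conditions met; inactive means neither condition met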
Target sequence (Q9H3R0 2-372 limits assumed): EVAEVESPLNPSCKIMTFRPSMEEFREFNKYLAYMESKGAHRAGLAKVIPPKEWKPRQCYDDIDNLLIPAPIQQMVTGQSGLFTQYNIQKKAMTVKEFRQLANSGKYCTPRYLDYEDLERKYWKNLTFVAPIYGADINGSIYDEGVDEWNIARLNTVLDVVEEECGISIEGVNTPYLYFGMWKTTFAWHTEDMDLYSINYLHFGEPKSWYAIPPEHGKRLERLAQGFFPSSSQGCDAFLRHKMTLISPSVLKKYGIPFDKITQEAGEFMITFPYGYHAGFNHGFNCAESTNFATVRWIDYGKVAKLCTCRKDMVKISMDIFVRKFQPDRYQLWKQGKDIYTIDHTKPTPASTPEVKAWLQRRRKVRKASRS
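Assay system: GST-GASC-1 enzyme fragment 2-372 | Amount: 10 nM enzyme | Medium: HEPES buffer, pH 7.5, plus ascorbate | Reagent: H3K9me3 peptide substrate, Fe(II), 2-oxoglutarate | Doses: Single-point compound screen | Incubation: 30 min demethylation and 1 h detection at room temperature | Measured by: LANCE TR-FRET, excitation 340 nm, emissions 618 and 671 nm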
Pf Dd2 inh = inhibitors of Plasmodium falciparum Dd2 growth. P. falciparum Dd2 growth, SYBR Green, 72 h; stronger effect = lower value. activity change, % at 10 µM. 94,000 tested, 2.3% active. AID 1159554; in the data active means activity change below about -80%; inconclusive means no clear call, values can overlap the other calls
T cruzi growth-2 = Trypanosoma cruzi proliferation inhibition; shares compounds with T cruzi growth-1; T. cruzi beta-gal in NIH3T3, GalScreen luminescence, 90 h; inhibition, % at 8.35 µM; 5,600 tested, 72% active;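 active means mean replicate inhibition above about 95% and at least 55% of replicates individually reaching it, limit read from the data; inconclusive means only one of the two criteria is met; inactive means neither criterion is met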
T cruzi growth-3 = Trypanosoma cruzi proliferation inhibition; shares compounds with T cruzi growth-1; T. cruzi beta-gal in NIH3T3, GalScreen luminescence, 90 h; inhibition, % at 2.09 µM; 5,600 tested, 21% active;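 active means mean inhibition above about 95%, with at least 55% of replicates also reaching it, limit read from the data; inconclusive means meets just one of the two conditions; inactive means meets neither condition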;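 further: plate controls were neutral control median for no effect and positive control median for full effect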
NIH3T3 tox = NIH/3T3 (mouse) viability loss; shares compounds with T cruzi growth-1; NIH/3T3 viability, CellTiter-Glo ATP luminescence, 90 h; cytotoxicity (signal decrease), % at 8.35 µM; 5,600 tested, 14% active;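 active means mean signal decrease across replicates above about 35% based on untreated-well scatter, with enough replicates individually passing, limit read from the data; inconclusive means no rule stated though some were filed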;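 further: 0% = median of neutral control wells and 100% = median of positive control wells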
3T3 cytotox 2 = kills mouse NIH/3T3 fibroblasts; NIH/3T3 viability, CellTiter-Glo ATP luminescence, 90 h; 5,600 tested, 56% active; shares compounds with T cruzi growth-1; inhibition, % at 24.9 µM;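 active means mean loss of cell viability signal at or above a set limit, and enough replicates individually reaching it; inconclusive means meets only the mean limit or only the replicate share; inactive means meets neither condition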;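 further: 0% = median of neutral control wells and 100% = median of positive control wells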
Numbers without * were called inactive; ? = inconclusive; nt = not tested or not shown. Sampled rows, rich in hits. Any-hit rate of the full collection: about 5.9%.

SMILES	IDH1 R132H inh	T cruzi growth-1	KDM4C inh	Pf Dd2 inh	T cruzi growth-2	T cruzi growth-3	NIH3T3 tox	3T3 cytotox 2
Cc1nn(C)cc1NC(=O)C[C@H]1CC[C@H]2[C@H](COc3ccc(NC(=O)C4CCC4)cc3C(=O)N2C)O1	nt	-10.9	6.1	9.1	nt	nt	nt	nt
COc1cccc(-c2ccc3c(c2)O[C@@H](CN(C)Cc2cncnc2)[C@H](C)CN([C@H](C)CO)S3(=O)=O)c1	-1.9	?	2.2	-19.0	?	64.1	39.0*	71.6*
CNC[C@H]1OCCCC[C@H](C)Oc2ccc(NC(=O)Nc3ccc4c(c3)OCO4)cc2C(=O)N([C@H](C)CO)C[C@@H]1C	nt	41.4	-0.8	19.1	nt	nt	nt	nt
Cc1noc(C)c1S(=O)(=O)N(C)C[C@H]1OCCCC[C@@H](C)Oc2ccc(NS(=O)(=O)c3ccc(Cl)cc3)cc2C(=O)N([C@@H](C)CO)C[C@@H]1C	nt	99.7*	0.6	-76.8	106.5*	91.4	33.4	18.8
O=C(c1ccc(F)cc1)N1CCCCN2[C@@H](CO)[C@@H](c3ccc(/C=C/c4ccccc4)cc3)[C@@H]2C1	nt	112.4*	-0.7	-56.5	98.0*	62.6	87.6*	103.8*
C[C@H]1CCCCO[C@@H](CN(C)S(=O)(=O)c2ccccc2)[C@@H](C)CN([C@@H](C)CO)C(=O)c2cc(NC(=O)Nc3ccccc3)ccc2O1	-1.1	84.1	-0.9	-65.7	nt	nt	nt	nt
N#C[C@H]1[C@@H](c2ccc(C3=CCCCC3)cc2)[C@@H](CO)N1S(=O)(=O)c1cccc(F)c1	nt	104.5*	-1.8	-15.3	101.2*	86.2	44.5*	65.4*
C[C@@H]1CN([C@@H](C)CO)C(=O)c2c(c3ccccc3n2C)-c2ccccc2CO[C@H]1CN(C)C(=O)Nc1ccnc(N2CCOCC2)c1	nt	nt	2.5	-63.4	nt	nt	nt	nt
Cc1ccc(S(=O)(=O)N(C)C[C@@H]2OCCCC[C@@H](C)Oc3ccc(NC(=O)Nc4ccccc4)cc3C(=O)N([C@@H](C)CO)C[C@H]2C)cc1	nt	46.4	5.2	-66.8	nt	nt	nt	nt
C[C@@H]1CCCCO[C@@H](CN(C)C(=O)Nc2ccccc2)[C@H](C)CN([C@@H](C)CO)C(=O)c2cc(N(C)C)ccc2O1	-1.9	107.3*	4.9	-32.4	70.6	7.9	-5.0	-19.5
O=C([C@@H]1[C@@H](CO)[C@@H]2Cn3c(cccc3=O)[C@H]1N2CC1CC1)N1CCc2ccccc2C1	nt	121.4*	-0.5	nt	-8.2	-10.3	18.0	11.9
N#C[C@@H]1[C@@H](c2ccc(C3=CCCC3)cc2)[C@H](CO)N1C(=O)C1CCC1	nt	77.4	4.0	30.7	nt	nt	nt	nt
CCCN1[C@@H]2Cn3c(cccc3=O)[C@H]1[C@@H](C(=O)N1CCCCC1)[C@@H]2CO	nt	21.7	0.5	11.5	nt	nt	nt	nt
CCCC#Cc1cnc2c(c1)C(=O)N([C@H](C)CO)C[C@H](C)[C@H](CN(C)S(=O)(=O)c1ccccc1)O2	0.9	46.3	0.2	-53.9	nt	nt	nt	nt
COc1ccc2c3c(n(C)c2c1)[C@@H](CO)N(Cc1ccncc1)CC31CCN(C(=O)C2CC2)CC1	nt	nt	nt	19.0	nt	nt	nt	nt
O=C(C[C@@H]1CC[C@@H]2[C@H](COC[C@@H](O)CN2Cc2cccc(C(F)(F)F)c2)O1)NCc1ccc(Cl)cc1	nt	155.0*	1.0	-56.2	80.6	-3.8	21.5	?
CCn1c(SCC(=O)Nc2ccc(Cl)cc2)nnc1-c1ccco1	0.8	nt	nt	nt	nt	nt	nt	nt
C[C@@H]1CN([C@@H](C)CO)S(=O)(=O)c2ccc(-c3ccc(C(=O)N(C)C)cc3)cc2O[C@H]1CN(C)Cc1ccccc1C(=O)O	nt	nt	-1.7	-5.7	nt	nt	nt	nt
C[C@H](CO)N1C[C@H](C)[C@H](CN(C)C(=O)Nc2ccc(F)cc2)OCCCC[C@H](C)Oc2ccc(NC(=O)Nc3ccc(C(F)(F)F)cc3)cc2C1=O	0.7	97.9*	0.1	9.6	90.9	108.9*	18.8	18.4
C[C@@H]1CCCCO[C@@H](CN(C)S(=O)(=O)c2cn(C)cn2)[C@H](C)CN([C@H](C)CO)C(=O)c2cc(NS(C)(=O)=O)ccc2O1	-5.0	32.9	0.5	40.3	nt	nt	nt	nt
C[C@@H]1CCCCO[C@H](CN(C)C(=O)Nc2ccc(F)cc2)[C@@H](C)CN([C@H](C)CO)C(=O)c2cc(NC(=O)Nc3cccc4ccccc34)ccc2O1	nt	72.4	-1.3	-23.3	nt	nt	nt	nt
CN(C)CC(=O)N1CCCCN2[C@H](C1)[C@H](c1ccc(/C=C/c3ccccc3)cc1)[C@@H]2CO	nt	74.7	-0.6	-4.9	nt	nt	nt	nt
CC(C)C#Cc1cnc2c(c1)C(=O)N([C@@H](C)CO)C[C@H](C)[C@@H](CN(C)Cc1cncnc1)O2	-0.1	97.4*	-1.7	21.8	98.6*	11.4	-15.7	10.6
COc1ccc(S(=O)(=O)Nc2ccc3c(c2)CC(=O)N([C@H](C)CO)C[C@H](C)[C@@H](CN(C)C(=O)Nc2cccc4ccccc24)O3)cc1	-0.4	31.7	-1.2	-0.4	nt	nt	nt	nt
C[C@@H]1CN([C@H](C)CO)C(=O)c2cc(NC(=O)Nc3cccc4ccccc34)ccc2O[C@@H]1CN(C)Cc1ccc(Cl)c(Cl)c1	0.6	?	-1.2	19.3	94.0	28.8	36.4*	25.2*
SMILES	IDH1 R132H inh	T cruzi growth-1	KDM4C inh	Pf Dd2 inh	T cruzi growth-2	T cruzi growth-3	NIH3T3 tox	3T3 cytotox 2
N#C[C@@H]1[C@H](c2ccc(C#CC3CCCCC3)cc2)[C@@H](CO)N1C(=O)Cc1ccccn1	nt	98.7*	0.2	-76.2	96.0*	102.7*	1.7	98.6*
COc1ccccc1CNC(=O)C[C@H]1CC[C@H](NC(C)=O)[C@H](CO)O1	-0.1	-57.3	-1.5	1.8	nt	nt	nt	nt
C[C@@H]1CN([C@H](C)CO)C(=O)c2cc(NC(=O)CCC(F)(F)F)ccc2O[C@H]1CN(C)CC1CCCCC1	2.5	100.8*	0.4	10.8	-27.0	-36.4	-20.8	-4.7
CC(C)CC#Cc1ccc2c(c1)O[C@@H](CN(C)Cc1ccccc1)[C@H](C)CN([C@H](C)CO)S2(=O)=O	0.3	8.6	1.6	15.5	nt	nt	nt	nt
Cc1noc(C)c1NC(=O)Nc1ccc2c(c1)C(=O)N([C@H](C)CO)C[C@@H](C)[C@H](CN(C)C(=O)Nc1ccc3c(c1)OCO3)OCCCC[C@@H](C)O2	nt	-55.8	-0.3	-24.6	nt	nt	nt	nt
O=C(Nc1ccccc1)N1CCCCN2[C@H](C1)[C@H](c1ccc(C#Cc3cccnc3)cc1)[C@@H]2CO	nt	109.6*	-3.0	-24.8	70.1	-15.4	-0.1	7.2
